From ChEMBL document CHEMBL2203201, “Synthesis and antimalarial evaluation of a screening library based on a tetrahydroanthraquinone natural product scaffold” (Bioorg Med Chem, 2012) come the findings set out here.

In general, IC50 refers to the concentration that inhibits the measured activity by half.

Experiment [1] concerns Plasmodium falciparum. The experiment in a line: Antimalarial activity against chloroquine-resistant ring stage plasmodium falciparum Dd2 infected in erythrocytes assessed as [3H]hypoxanthine incorporation after 48 hrs by liquid scintillation counting. The class given is functional, organism-based. In short, it runs like this:
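Infected erythrocytes at 0.5% parasitemia and 2.5% hematocrit were plated into serial dilutions of test compound or chloroquine control. After 48 h under standard culture conditions, 0.5 μCi 3H-hypoxanthine was added per well and incubation continued 24 h. Cells were harvested onto filter mats and counted by scintillation. Inhibition was set against 0.5% DMSO controls, and IC50 was obtained by linear interpolation. Mean ± SD of three independent triplicate experiments.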

Experiment [2] deals with Plasmodium falciparum. The experiment can be described thus: Antimalarial activity against chloroquine-sensitive ring stage plasmodium falciparum 3D7 infected in erythrocytes assessed as [3H]hypoxanthine incorporation after 48 hrs by liquid scintillation counting. The format is functional, organism-based. The essentials: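 P. falciparum 3D7-infected type O+ erythrocytes (0.5% parasitemia, 2.5% hematocrit) incubated with serial dilutions for 48 h under standard culture conditions. 0.5 μCi 3H-hypoxanthine then added and culture continued a further 24 h. Incorporation counted by liquid scintillation against 0.5% DMSO controls. IC50 by linear interpolation of inhibition curves. Mean of three independent experiments, each in triplicate, ±SD.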

Experiment [3] can be described thus: Selectivity index, ratio of IC50 for human NFF cells to IC50 for chloroquine-sensitive ring stage plasmodium falciparum 3D7.
Another experiment relates to NFF. The experiment in a line: Cytotoxicity against human NFF cells after 3 days by sulforhodamine B assay. The class given is cell-based. To be noted: 72 h. The essentials:
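Neonatal foreskin fibroblasts grown in RPMI 1640 with 10% FCS and 1% streptomycin at 37 °C, 5% CO2, kept in log phase. Seeded at 3000/well and grown 24 h before treatment. Compounds diluted from DMSO into medium (≤1% DMSO); controls got matching DMSO. After 3 days, PBS wash, fixation in methylated spirits, total protein by sulforhodamine B. Triplicate, three independent experiments.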
On the technique in general: Sulforhodamine B stains cellular protein and so reports cell mass.

The subject of the next experiment is Staphylococcus aureus. The experiment can be described thus: Antibacterial activity against Staphylococcus aureus. The class given is functional, organism-based.
Another experiment concerns Pseudomonas aeruginosa. The experiment can be described thus: Antibacterial activity against Pseudomonas aeruginosa. The class given is functional, organism-based.

Molecules are shown by their SMILES. In brackets after ≈: the same amount, converted by molar mass.

For the molecule `COC1=CC(=O)c2c(O)c3c(c(O)c2C1=O)C[C@@](C)(O)C[C@@H]3O`, the IC50 in the experiment on Plasmodium falciparum [1] was 11.1 µM; with Plasmodium falciparum [2] it was 4.7 µM; in the experiment on NFF, 43.7 µM. In experiment [3], the “Ratio IC50” value is on record as 9.3.

On to `COC1=CC(=O)c2c(O)c3c(c(O)c2C1=O)C[C@](C)(O)C[C@@H]3O`, for which the concentration for half-maximal inhibition (IC50) with Plasmodium falciparum [1] is 2.2 µM; with Staphylococcus aureus it was 3 µg/mL (≈ 9.37 µM); in the experiment on Pseudomonas aeruginosa it was above 50 µg/mL; in the experiment with Plasmodium falciparum [2] it was 1.9 µM; in the experiment on NFF, 15.6 µM. The “Ratio IC50” value in experiment [3] was determined as 8.2.

In the case of `COC1=CC(=O)c2c(O)c3c(c(O)c2C1=O)C[C@](C)(O)CC3`, the IC50 was found to be 5.2 µM with Plasmodium falciparum [1], 4.5 µM in the experiment on Plasmodium falciparum [2] and 54.6 µM in the experiment with NFF. Further, in experiment [3], the “Ratio IC50” value turned out to be 12.1.

As to `CC(C)(C)OC(=O)NCCCNC1=CC(=O)c2c(O)c3c(c(O)c2C1=O)C[C@](C)(O)C[C@@H]3O`, the concentration for half-maximal inhibition (IC50) turned out to be 6.7 µM in the experiment with Plasmodium falciparum [2] and 36.5 µM in the experiment with NFF. Besides, the “Ratio IC50” value in experiment [3] was determined as 5.4.

Turning to `CCCNC1=CC(=O)c2c(O)c3c(c(O)c2C1=O)C[C@](C)(O)C[C@@H]3O`, the IC50 in the experiment on Plasmodium falciparum [2] was 4.3 µM; in the experiment with NFF it was 78.8 µM. Also, the “Ratio IC50” value in experiment [3] is on record as 18.3.

For the molecule `C[C@]1(O)Cc2c(O)c3c(c(O)c2[C@@H](O)C1)C(=O)C=C(NCCCN)C3=O`, the figures for the concentration for half-maximal inhibition (IC50) in the experiment with Plasmodium falciparum [2] and with NFF were 16.5 µM and 89.8 µM, respectively. In experiment [3], the “Ratio IC50” value is 5.4.

Take `COCCNC1=CC(=O)c2c(O)c3c(c(O)c2C1=O)C[C@](C)(O)C[C@@H]3O`: the IC50 in the experiment with Plasmodium falciparum [2] worked out at 10.3 µM; in the experiment on NFF, 84.3 µM. Moreover, the “Ratio IC50” value in experiment [3] was determined as 8.2.

Take `C[C@]1(O)Cc2c(O)c3c(c(O)c2[C@@H](O)C1)C(=O)C=C(NCCc1ccccc1)C3=O`: the IC50 with Plasmodium falciparum [2] was found to be 3.8 µM; in the experiment on NFF, 3.5 µM. The “Ratio IC50” value in experiment [3] was 0.9.

Consider `C[C@]1(O)Cc2c(O)c3c(c(O)c2[C@@H](O)C1)C(=O)C=C(NCCc1ccc(O)cc1)C3=O`, for which the IC50 in the experiment with Plasmodium falciparum [2] came to 2.4 µM; in the experiment on NFF it was 23.3 µM. Besides, in experiment [3], the “Ratio IC50” value is reported as 9.7.

On to `C[C@]1(O)Cc2c(O)c3c(c(O)c2[C@@H](O)C1)C(=O)C=C(NCCc1ccc(Cl)cc1)C3=O`, for which the IC50 in the experiment on Plasmodium falciparum [2] came to 4.2 µM; in the experiment with NFF it was 66 µM. In experiment [3], the “Ratio IC50” value is recorded as 15.7.

As to `C[C@]1(O)Cc2c(O)c3c(c(O)c2[C@@H](O)C1)C(=O)C=C(NCCN1CCOCC1)C3=O`, the half-maximal inhibitory concentration (IC50) with Plasmodium falciparum [2] was 15.8 µM; with NFF, 62 µM. Further, in experiment [3], the “Ratio IC50” value turned out to be 3.9.

As for `C[C@]1(O)Cc2c(O)c3c(c(O)c2[C@@H](O)C1)C(=O)C=C(NCc1ccccc1)C3=O`, the IC50 was found to be 7.4 µM with Plasmodium falciparum [2] and 10.7 µM in the experiment on NFF. For the same molecule, the “Ratio IC50” value in experiment [3] came to 1.4.

Take `CNC1=CC(=O)c2c(O)c3c(c(O)c2C1=O)C[C@](C)(O)C[C@@H]3O`: the results for the concentration for half-maximal inhibition (IC50) in the experiment with Plasmodium falciparum [2] and in the experiment on NFF were 6.9 µM and 59.1 µM, respectively. In addition, in experiment [3], the “Ratio IC50” value turned out to be 8.6.

On to `C[C@]1(O)Cc2c(O)c3c(c(O)c2[C@@H](O)C1)C(=O)C=C(NCCN1CCCC1)C3=O`, for which the figures for the IC50 with Plasmodium falciparum [2] and in the experiment with NFF were 6.3 µM and 15.9 µM, respectively. Further, the “Ratio IC50” value in experiment [3] was 2.5.

Consider `COc1cc(O)c2c(c1O)C(=O)c1cc(C)ccc1C2=O` [AUSTROCORTIRUBIN], for which the 50% inhibitory concentration (IC50) is above 50 µM in the experiment on Plasmodium falciparum [1], above 50 µM in the experiment with Plasmodium falciparum [2] and 76 µM in the experiment with NFF.

Turning to `CCN(CC)CCCC(C)Nc1ccnc2cc(Cl)ccc12` (stereo unspecified) [CHLOROQUINE], inhibition in the experiment with NFF was half-maximal at 37.3 µM (IC50).
